In ChEMBL document CHEMBL4177580, “New 5-HT1A, 5HT2A and 5HT2C receptor ligands containing a picolinic nucleus: Synthesis, in vitro and in vivo pharmacological evaluation” (Bioorg Med Chem, 2017):
The source made the active and inactive calls. The calls are words filed in the database; no cut-off is given here.

How the values were obtained:
[1] = target: T1, 5-hydroxytryptamine receptor 2C (Rattus norvegicus, UniProt P08909); assay: Displacement of [3H]mesulergine from serotonin 5-HT2C receptor in Sprague-Dawley rat brain cortex homogenates incubated for 15 mins by liquid scintillation spectrometry
T1 sequence (P08909 whole entry): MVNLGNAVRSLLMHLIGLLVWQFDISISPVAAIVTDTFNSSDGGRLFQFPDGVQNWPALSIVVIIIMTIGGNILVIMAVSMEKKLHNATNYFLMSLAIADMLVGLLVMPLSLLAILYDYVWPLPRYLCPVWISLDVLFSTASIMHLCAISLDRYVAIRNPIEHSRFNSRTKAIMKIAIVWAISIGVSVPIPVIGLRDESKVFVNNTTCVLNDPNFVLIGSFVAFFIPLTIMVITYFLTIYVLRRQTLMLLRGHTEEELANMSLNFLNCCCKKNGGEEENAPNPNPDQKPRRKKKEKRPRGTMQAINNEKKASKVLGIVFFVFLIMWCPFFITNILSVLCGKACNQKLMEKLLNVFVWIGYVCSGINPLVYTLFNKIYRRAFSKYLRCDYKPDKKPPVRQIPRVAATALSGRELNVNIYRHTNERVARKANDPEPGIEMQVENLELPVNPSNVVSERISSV

[2] = target: T2, 5-hydroxytryptamine receptor 1A (Rattus norvegicus, UniProt P19327); assay: Displacement of [3H]-8-OH-DPAT from serotonin 5-HT1A receptor in Sprague-Dawley rat brain cortex homogenates incubated for 30 mins by liquid scintillation spectrometry
T2 sequence (P19327 whole entry): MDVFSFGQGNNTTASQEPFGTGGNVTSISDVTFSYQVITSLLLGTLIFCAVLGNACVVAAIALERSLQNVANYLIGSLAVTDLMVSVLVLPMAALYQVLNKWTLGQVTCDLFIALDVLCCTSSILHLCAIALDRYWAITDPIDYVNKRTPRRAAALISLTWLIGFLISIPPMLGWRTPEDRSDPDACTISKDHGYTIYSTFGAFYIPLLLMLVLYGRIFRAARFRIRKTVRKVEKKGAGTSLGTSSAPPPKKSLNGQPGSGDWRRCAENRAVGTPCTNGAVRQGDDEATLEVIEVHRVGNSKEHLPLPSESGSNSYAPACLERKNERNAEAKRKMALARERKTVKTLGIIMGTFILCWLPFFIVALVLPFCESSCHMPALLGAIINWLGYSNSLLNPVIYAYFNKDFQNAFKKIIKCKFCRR

Mus musculus [3] = assay: Anxiolytic-like activity in Swiss albino mouse assessed as increase in time spent in open arms at 3.75 to 15 mg/kg measured for 5 mins test period by elevated plus maze test; assay type: functional, organism-based
Rattus norvegicus = assay: In-vivo 5-HT1A receptor agonist activity in Wistar rat assessed as induction of lower lip retraction by measuring lower lip retraction score at 30 mg/kg, ip dosed 15 mins before test (reference value: 0.0 +/- 0.0)
D(1A) dopamine receptor = D(1A) dopamine receptor (Homo sapiens, UniProt P21728); assay: Displacement of [3H]SCH-23390 from human recombinant dopamine D1 receptor expressed in CHO cells; assay type: cell-based
Mus musculus [4] = assay: Induction of hypothermia in Swiss albino mouse assessed as reduction in body temperature at 30 mg/kg, ip measured after 60 mins post dose; assay type: functional, organism-based
Procedure, shortened: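 Normothermic male Swiss mice; rectal thermistor readings over 180 min. Baseline is the mean of readings 60 and 30 min before dosing; readings at 30, 60, 90, 120 min post-injection; Δt = tf − ti. Test compounds i.p. (DMSO/methylcellulose); 8-OH-DPAT (5 mg/kg) and WAY 100635 (0.1 mg/kg) s.c. in water. Two-way ANOVA, Bonferroni.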

D(2) dopamine receptor = D(2) dopamine receptor (Homo sapiens, UniProt P14416); assay: Displacement of [3H]methyl-spiperone from human recombinant dopamine D2 receptor expressed in HEK293 cells; assay type: cell-based
[5] = target: 5-hydroxytryptamine receptor 2A (Rattus norvegicus, UniProt P14842); assay: Displacement of [3H]ketanserin from serotonin 5-HT2A receptor in Sprague-Dawley rat brain cortex homogenates incubated for 15 mins by liquid scintillation spectrometry
Chain of 5-hydroxytryptamine receptor 2A (P14842 whole entry): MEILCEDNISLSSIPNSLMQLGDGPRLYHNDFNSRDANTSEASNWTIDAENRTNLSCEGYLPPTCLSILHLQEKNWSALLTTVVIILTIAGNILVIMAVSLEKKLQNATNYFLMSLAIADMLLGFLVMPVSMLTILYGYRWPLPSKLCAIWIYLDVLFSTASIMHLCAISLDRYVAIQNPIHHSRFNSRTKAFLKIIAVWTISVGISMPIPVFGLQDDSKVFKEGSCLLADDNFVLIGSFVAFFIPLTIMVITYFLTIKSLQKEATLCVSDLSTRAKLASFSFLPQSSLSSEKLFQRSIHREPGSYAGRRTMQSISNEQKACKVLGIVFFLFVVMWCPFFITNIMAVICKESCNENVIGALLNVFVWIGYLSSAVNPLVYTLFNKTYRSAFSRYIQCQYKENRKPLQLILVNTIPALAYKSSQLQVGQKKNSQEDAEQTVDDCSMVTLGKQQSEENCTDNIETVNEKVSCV

Chain of D(2) dopamine receptor (P14416 whole entry): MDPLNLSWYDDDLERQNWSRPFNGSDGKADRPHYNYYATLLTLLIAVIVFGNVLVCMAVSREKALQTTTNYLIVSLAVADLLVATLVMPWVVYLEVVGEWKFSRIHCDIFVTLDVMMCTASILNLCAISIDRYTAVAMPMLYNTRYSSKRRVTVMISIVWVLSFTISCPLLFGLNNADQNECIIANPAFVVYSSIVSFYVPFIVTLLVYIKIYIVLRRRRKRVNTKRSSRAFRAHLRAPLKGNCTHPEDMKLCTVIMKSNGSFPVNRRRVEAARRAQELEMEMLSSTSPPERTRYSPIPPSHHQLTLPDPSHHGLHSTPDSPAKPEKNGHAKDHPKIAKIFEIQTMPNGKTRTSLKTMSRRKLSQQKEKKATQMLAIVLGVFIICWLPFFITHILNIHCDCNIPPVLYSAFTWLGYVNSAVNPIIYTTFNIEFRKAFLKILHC
Chain of D(1A) dopamine receptor (P21728 whole entry): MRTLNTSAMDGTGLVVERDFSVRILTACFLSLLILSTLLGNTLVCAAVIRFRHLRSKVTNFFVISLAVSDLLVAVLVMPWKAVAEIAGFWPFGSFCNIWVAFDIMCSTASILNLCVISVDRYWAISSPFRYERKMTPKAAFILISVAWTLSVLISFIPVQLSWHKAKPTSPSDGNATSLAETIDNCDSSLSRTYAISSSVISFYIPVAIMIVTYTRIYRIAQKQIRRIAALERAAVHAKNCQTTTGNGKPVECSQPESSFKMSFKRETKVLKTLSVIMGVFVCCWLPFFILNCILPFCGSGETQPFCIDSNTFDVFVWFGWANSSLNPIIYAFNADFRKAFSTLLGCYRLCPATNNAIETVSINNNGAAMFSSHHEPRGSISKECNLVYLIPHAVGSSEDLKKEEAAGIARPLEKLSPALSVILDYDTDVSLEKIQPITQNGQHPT

`O=C(NCCN1CCN(c2ccc(Cl)c(Cl)c2)CC1)c1ccccn1` was tested. Which Ki [1] did it give?
Its Ki is over 10000 nM.

What about the Ki [2] of the same compound?
Its Ki is 0.183 nM.

What about the Activity (Mus musculus [3]) of the same compound?
The Activity was “Active”.

What about the Activity_index (Rattus norvegicus) of the same compound?
The Activity_index was 0.1429.

What about the Ki (D(1A) dopamine receptor) of the same compound?
The Ki was 610 nM.

And the Activity (Mus musculus [4])?
Its Activity is “Active”.

And the Ki (D(2) dopamine receptor)?
The Ki was 250 nM.

What about the Ki [5] of the same compound?
Its Ki is 74.1 nM.
